From ChEMBL document CHEMBL1151302, “Cytotoxic and leishmanicidal aminoglycosteroids and aminosteroids from Holarrhena curtisii” (J Nat Prod, 1998)
Values after ≈ are worked out from the molar mass of the structure shown.

Key:
HL-60 = assay: Cytotoxicity against human HL60 cells after 3 days by MTT assay; type: functional, cell-based; details: HL-60, 72 h
Summary of the method: (§1)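 Cells were kept in MEM with 10% fetal calf serum and kanamycin; the P-388/VCR line also received 0.5 μg/mL vincristine. Cells were seeded at 20 000 cells/mL and tested at eight concentrations, starting from 25 μg/mL in the well. After 3 days of culture, living cells were counted by MTT staining. Each experiment was run three times.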

P388 [1] = assay: Cytotoxicity against mouse P388 cells after 3 days by MTT assay; type: functional, cell-based; details: P388, 72 h; summary of the method: as §1
P388 [2] = assay: Cytotoxicity against adriamycin-resistant mouse P388 cells after 3 days by MTT assay; type: functional, cell-based; details: P388, 72 h; summary of the method: as §1
P388 [3] = assay: Cytotoxicity against vincristine-resistant mouse P388 cells after 3 days by MTT assay; type: functional, cell-based; details: P388, 72 h; summary of the method: as §1
Leishmania donovani = assay: Antileishmanial activity against Leishmania donovani promastigotes after 6 to 7 hrs; type: functional, organism-based
Summary of the method: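 Promastigotes were maintained in 199 medium with 10% fetal calf serum and kanamycin. They were plated at 10 000 cells/mL and exposed to four sample concentrations, starting from 25 μg/mL in the well.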

Row | SMILES | IC50 (HL-60) [µg/mL] | IC50 (P388 [1]) [µg/mL] | IC50 (P388 [2]) [µg/mL] | IC50 (P388 [3]) [µg/mL] | IC50 (Leishmania donovani) [µg/mL]
1 | CN[C@H]1[C@@H](OC)C[C@H](O[C@H]2CC[C@@]3(C)[C@@H](CC[C@@H]4[C@@H]3CC[C@]3(C)[C@H](C(C)=O)CC[C@]43O)C2)O[C@@H]1C | 0.01 (≈ 0.0203 µM) | 17 (≈ 34.6 µM) | 10.4 (≈ 21.2 µM) | 10.1 (≈ 20.5 µM) | 6.25 (≈ 12.7 µM)
2 | CO[C@H]1C[C@H](O[C@H]2CC[C@@]3(C)[C@@H](CC[C@@H]4[C@@H]3CC[C@]3(C)[C@@H](C(C)=O)CC[C@]43O)C2)O[C@H](C)[C@H]1N | 2.6 (≈ 5.44 µM) | 4 (≈ 8.37 µM) | 11.5 (≈ 24.1 µM) | 3.5 (≈ 7.33 µM) | 1.56 (≈ 3.27 µM)
3 | CC(=O)[C@H]1C[C@H](O)[C@H]2[C@@H]3CC=C4C[C@H](N)CC[C@]4(C)[C@H]3CC[C@@]21C | 1.2 (≈ 3.62 µM) | 4.1 (≈ 12.4 µM) | 3.6 (≈ 10.9 µM) | 1.4 (≈ 4.22 µM) | > 1.56
4 | CC(=O)[C@H]1CC[C@]2(O)[C@@H]3CC[C@H]4C[C@H](N)CC[C@]4(C)[C@H]3CC[C@]12C | 10.1 (≈ 30.3 µM) | 3.6 (≈ 10.8 µM) | 8.6 (≈ 25.8 µM) | 3.4 (≈ 10.2 µM) | 6.25 (≈ 18.7 µM)
5 | CO[C@H]1C[C@H](O[C@H]2CC[C@@]3(C)[C@@H](CC[C@@H]4[C@@H]3CC[C@]3(C)[C@H](C(C)=O)CC[C@]43O)C2)O[C@H](C)[C@H]1N | 0.21 (≈ 0.44 µM) | 10.5 (≈ 22 µM) | 13.5 (≈ 28.3 µM) | 10.2 (≈ 21.4 µM) | 6.25 (≈ 13.1 µM)
6 | CN[C@H]1[C@@H](OC)C[C@H](O[C@H]2CC[C@@]3(C)[C@@H](CC[C@@H]4[C@@H]3CC[C@]3(C)[C@@H](C(C)=O)CC[C@]43O)C2)O[C@@H]1C [HOLACURTINE] | 0.86 (≈ 1.75 µM) | 4.2 (≈ 8.54 µM) | 3.4 (≈ 6.91 µM) | 2.8 (≈ 5.69 µM) | 1.56 (≈ 3.17 µM)
7 | CO[C@H]1C[C@H](O[C@H]2CC[C@@]3(C)C(=CC[C@@H]4[C@@H]3CC[C@]3(C)[C@@H](C(C)=O)C[C@H](O)[C@]43O)C2)O[C@H](C)[C@H]1N [HOLACURTINOL] | 2.6 (≈ 5.29 µM) | 16 (≈ 32.5 µM) | 10.4 (≈ 21.2 µM) | 10 (≈ 20.3 µM) | 6.25 (≈ 12.7 µM)
8 | CC(=O)[C@H]1CC[C@H]2[C@@H]3CC=C4C[C@H](N)CC[C@]4(C)[C@H]3CC[C@]12C [HOLAMINE] | 0.2 (≈ 0.634 µM) | 0.91 (≈ 2.88 µM) | 0.85 (≈ 2.69 µM) | 0.83 (≈ 2.63 µM) | 0.39 (≈ 1.24 µM)
